Experimental data as given in ChEMBL document CHEMBL1154334, “Effect of the structure of adenosine mimic of bisubstrate-analog inhibitors on their activity towards basophilic protein kinases” (Bioorg Med Chem Lett, 2009).

Experiments:
[1] = target: Rho-associated protein kinase 2 (Homo sapiens, UniProt O75116); assay: Displacement of ARC583 from ROCK2
[2] = target: T1, cAMP-dependent protein kinase catalytic subunit alpha (Homo sapiens, UniProt P17612); assay: Inhibition of PKACalpha in presence of […]
[3] = target: RAC-gamma serine/threonine-protein kinase (Homo sapiens, UniProt Q9Y243); assay: Inhibition of PKBgamma in presence of 100 uM ATP
Chain of RAC-gamma serine/threonine-protein kinase (Q9Y243 whole entry): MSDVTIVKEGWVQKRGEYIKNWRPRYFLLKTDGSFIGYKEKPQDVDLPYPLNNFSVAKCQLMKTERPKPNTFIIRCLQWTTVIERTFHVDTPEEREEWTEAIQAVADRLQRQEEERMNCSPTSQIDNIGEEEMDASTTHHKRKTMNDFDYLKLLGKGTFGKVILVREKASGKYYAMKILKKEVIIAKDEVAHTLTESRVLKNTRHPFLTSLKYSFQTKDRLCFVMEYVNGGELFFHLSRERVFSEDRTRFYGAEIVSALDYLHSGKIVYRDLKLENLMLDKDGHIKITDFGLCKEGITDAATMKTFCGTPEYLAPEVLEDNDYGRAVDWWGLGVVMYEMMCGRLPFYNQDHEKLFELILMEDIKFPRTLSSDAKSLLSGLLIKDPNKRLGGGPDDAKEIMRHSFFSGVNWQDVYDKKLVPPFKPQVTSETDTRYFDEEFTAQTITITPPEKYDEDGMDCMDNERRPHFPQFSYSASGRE
Outline: (§1)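 Kinetic phosphorylation assays with PKA catalytic subunit (PKAc) or PKB catalytic subunit (PKBc) at fixed ATP. ATP Km values taken as 20 for PKAc and 100 for PKBc.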

[4] = target: T1, cAMP-dependent protein kinase catalytic subunit alpha; assay: Inhibition of PKACalpha in presence of 100 uM ATP; outline: as §1

Chain of Rho-associated protein kinase 2 (O75116 whole entry): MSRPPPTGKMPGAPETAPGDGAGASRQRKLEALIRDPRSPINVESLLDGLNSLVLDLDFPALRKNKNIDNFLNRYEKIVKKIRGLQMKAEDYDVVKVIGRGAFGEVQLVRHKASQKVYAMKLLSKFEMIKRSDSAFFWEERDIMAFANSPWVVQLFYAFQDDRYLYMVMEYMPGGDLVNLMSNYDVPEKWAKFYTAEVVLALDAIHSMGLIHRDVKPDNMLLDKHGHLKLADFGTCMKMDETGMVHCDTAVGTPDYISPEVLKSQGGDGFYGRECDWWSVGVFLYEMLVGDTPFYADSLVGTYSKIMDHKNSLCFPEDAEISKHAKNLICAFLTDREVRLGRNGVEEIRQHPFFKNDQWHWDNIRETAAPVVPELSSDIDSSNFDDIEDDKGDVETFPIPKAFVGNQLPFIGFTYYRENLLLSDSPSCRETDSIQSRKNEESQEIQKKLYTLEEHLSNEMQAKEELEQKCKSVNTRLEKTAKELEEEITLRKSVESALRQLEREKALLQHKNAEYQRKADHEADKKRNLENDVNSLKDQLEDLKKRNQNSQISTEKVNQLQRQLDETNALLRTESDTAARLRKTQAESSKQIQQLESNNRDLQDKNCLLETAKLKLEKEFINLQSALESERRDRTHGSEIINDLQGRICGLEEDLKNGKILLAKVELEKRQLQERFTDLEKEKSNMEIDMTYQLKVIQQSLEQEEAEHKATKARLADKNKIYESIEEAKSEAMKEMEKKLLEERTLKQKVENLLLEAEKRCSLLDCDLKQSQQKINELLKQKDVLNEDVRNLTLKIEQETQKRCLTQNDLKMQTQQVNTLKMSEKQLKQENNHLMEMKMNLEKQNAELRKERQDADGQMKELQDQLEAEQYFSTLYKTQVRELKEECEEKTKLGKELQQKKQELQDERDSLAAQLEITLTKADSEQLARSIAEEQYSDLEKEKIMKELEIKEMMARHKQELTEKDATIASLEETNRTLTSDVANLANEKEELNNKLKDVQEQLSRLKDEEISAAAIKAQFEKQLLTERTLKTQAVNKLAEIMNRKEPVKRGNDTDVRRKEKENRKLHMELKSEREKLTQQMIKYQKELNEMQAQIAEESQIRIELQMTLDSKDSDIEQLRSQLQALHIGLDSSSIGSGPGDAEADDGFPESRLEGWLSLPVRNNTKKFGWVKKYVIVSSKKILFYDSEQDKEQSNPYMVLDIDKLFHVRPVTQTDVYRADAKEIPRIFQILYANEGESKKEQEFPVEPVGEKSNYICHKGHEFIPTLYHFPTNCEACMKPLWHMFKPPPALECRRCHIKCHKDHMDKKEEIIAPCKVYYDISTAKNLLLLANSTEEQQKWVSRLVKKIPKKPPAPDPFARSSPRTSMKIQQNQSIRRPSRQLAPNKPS

Row | Structure (SMILES) | Kd [1] [µM] | IC50 [2] [µM] | IC50 [3] [µM] | IC50 ([4]; read-out: IC50) [µM] | IC50 [4]
1 | NCCCC[C@@H](NC(=O)CCCCCNC(=O)c1cccc(-c2ccncc2)c1)C(=O)NCCCCCC(=O)N[C@H](CCCN=C(N)N)C(=O)N[C@H](CCCN=C(N)N)C(N)=O | 0.0038 |  | 0.9 | 0.39 | 
2 | NCCCC[C@@H](NC(=O)CCCCCNC(=O)c1cccc(-c2ccnc(N)n2)c1)C(=O)NCCCCCC(=O)N[C@H](CCCN=C(N)N)C(=O)N[C@H](CCCN=C(N)N)C(N)=O | 0.036 |  | 4.6 | 0.061 | 
3 | NCCCC[C@H](NC(=O)[C@@H](CCCN=C(N)N)NC(=O)[C@@H](CCCN=C(N)N)NC(=O)[C@@H](CCCN=C(N)N)NC(=O)[C@@H](CCCN=C(N)N)NC(=O)[C@@H](CCCN=C(N)N)NC(=O)[C@@H](CCCN=C(N)N)NC(=O)CCCCCNC(=O)[C@@H](CCCCN)NC(=O)CCCCCNC(=O)c1ccc(-c2ccnc(N)n2)s1)C(N)=O |  | 0.0049 | 0.042 |  | 

Now from value to molecule:

Row | Kd [1] [µM] | IC50 [2] [µM] | IC50 [3] [µM] | IC50 ([4]; read-out: IC50) [µM] | IC50 [4] | Structure (SMILES)
4 | < 0.003 | 0.082 | 0.27 |  |  | N=C(N)NCCC[C@@H](NC(=O)[C@@H](CCCNC(=N)N)NC(=O)CCCCCNC(=O)[C@@H](CCCCN)NC(=O)CCCCCNC(=O)c1ccc(-c2ccnc(N)n2)s1)C(N)=O
5 | 0.8 |  | 27 |  |  | N=C(N)NCCC[C@@H](NC(=O)[C@@H](CCCNC(=N)N)NC(=O)CCCCCNC(=O)[C@@H](CCCCN)NC(=O)CCCCCNC(=O)c1cn(-c2ncnc3[nH]cnc23)nn1)C(N)=O
6 | 123 |  | > 2000 |  | Not Active | CC(=O)NCCCCCC(=O)N[C@H](CCCCN)C(=O)NCCCCCC(=O)N[C@H](CCCNC(=N)N)C(=O)N[C@H](CCCNC(=N)N)C(N)=O
